Consider one compound from ChEMBL document CHEMBL5620402, “Development of submicromolar 17β-HSD10 inhibitors and their in vitro and in vivo evaluation” (Eur J Med Chem, 2023).

A short description of data set [1]: AUC (0 to 1440 mins) in male albino Wistar rat brain at 0.018 mg/kg, iv measured upto 1440 mins by HPLC-MS analysis. It is filed as ADME, organism-based. The note with it: in vivo, 24 h. In short, it runs like this: (§1)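 Single tail-vein injection into male wild-type rats, 0.1 mL per 100 g body weight. Solutions were 20 or 25 μM in saline with 3% DMSO, giving 0.013 or 0.018 mg/kg. Rats were exsanguinated at 5–1440 min (9 time-points, 3 per point). Plasma and brain levels were measured by HPLC-MS. Parameters came from non-compartmental analysis; values are mean ± SE of three.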

Data set [2] in a line: AUC (0 to 1440 mins) in male albino Wistar rat plasma at 0.018 mg/kg, iv measured upto 1440 mins by HPLC-MS analysis. It is filed as ADME, organism-based. The note with it: in vivo, 24 h. In a few lines: as §1

In the case of `O=C(Nc1ccc(O)c(Cl)c1)Nc1nc2ccc(C(=O)O)cc2s1`, the AUC came out at 34 pmol·min in data set [1] and 18961 pmol·min in data set [2].
